# Assay results from ChEMBL document CHEMBL2016445, “Discovery of a novel class of potent and orally bioavailable sphingosine 1-phosphate receptor 1 antagonists” (J Med Chem, 2012).
# pIC50: −log10 of the molar value.
# Assays:
# [1] = target: T1, Sphingosine 1-phosphate receptor 1 (Homo sapiens, UniProt P21453); test: Antagonist activity at S1P1 receptor expressed in HEK293 cells assessed as inhibition of S1P-induced cAMP response after 90 mins by spectrophotometry; assay type: functional, cell-based
# [2] = Drug uptake in nu/nu homozygous mouse plasma at 100 mg/kg, po as a solution in 10% EtOH/40% PEG400/water + 1:1 HCl after 1 hr by HPLC/MS/MS analysis; assay type: ADME, organism-based; parameters: dose 100 mg/kg, route oral
# In short: (§1)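 Female Nu/Nu mice (~8 wk, 20-22 g) given a single 100 mpk oral dose at 10 mL/kg. Vehicles: 10% EtOH/45% or 40% PEG400/water + 1 molar equiv HCl, 10% EtOH/40% PEG400/20% Captisol + HCl, or 10% NMP/90% corn oil. Heparinized blood collected 1 and 4 h post-dose; plasma analysed by HPLC/MS/MS.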
# [3] = Metabolic stability of the compound in mouse liver microsomes assessed as compound oxidation measuring disappearance of compound at 15 uM after 30 mins by LC/MS/MS analysis; assay type: ADME, Microsome; conditions: read-out: Drug degradation
# In short: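 Incubated in duplicate for 30 min at 37 °C: 15 µM compound, 0.15% DMSO, 0.5 mg/mL mouse liver microsomes, 1 mM NADPH, 100 mM potassium phosphate pH 7.4. Stopped with acetonitrile containing 0.1% formic acid. Parent remaining measured by LC/MS/MS; disappearance calculated relative to no-NADPH controls.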
# [4] = Drug uptake in nu/nu homozygous mouse plasma at 100 mg/kg, po as a suspension in 10% NMP/corn oil after 4 hrs by HPLC/MS/MS analysis; assay type: ADME, organism-based; parameters: dose 100 mg/kg, route oral; in short: as §1
# [5] = Drug uptake in nu/nu homozygous mouse plasma at 100 mg/kg, po as a solution in 10% EtOH/40% PEG400/water + 1:1 HCl after 4 hrs by HPLC/MS/MS analysis; assay type: ADME, organism-based; parameters: dose 100 mg/kg, route oral; in short: as §1
# [6] = Drug uptake in nu/nu homozygous mouse plasma at 100 mg/kg, po as a suspension in 10% NMP/corn oil after 1 hr by HPLC/MS/MS analysis; assay type: ADME, organism-based; parameters: dose 100 mg/kg, route oral; in short: as §1
# [7] = test system: Mus musculus; test: Toxicity in athymic nude mouse xenografted with human MDA-MB-231T cells assessed as body weight loss at 300 mg/kg, po qd for 14 days post implantation measured for 14 days; assay type: organism-based; parameters: dose 300 mg/kg, route oral; conditions: in vivo, 336 h
# In short: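 Female NCr athymic nude mice bearing mammary fat pad MDA-MB-231T tumors (1 x 10⁶ cells). Dosed orally once daily at 10 mL/kg from fresh solutions. Body weights recorded daily; clinical signs and survival monitored daily.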
# [8] = target: Sphingosine 1-phosphate receptor 2 (Homo sapiens, UniProt O95136); test: Antagonist activity at S1P2 receptor expressed in HEK293 cells assessed as inhibition of S1P-induced tango beta-arrestin recruitment preincubated for 30 mins prior S1P addition measured after 16 to 18 hrs by luciferase reporter gene assay; assay type: functional, cell-based
# [9] = Antitumor activity against human MDA-MB-231T cells xenografted in athymic nude mouse assessed as tumor growth inhibition at 300 mg/kg, po qd for 14 days post implantation measured for 14 days; assay type: functional; conditions: 336 h, read-out: TGI
# In short: (§2)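 MDA-MB-231T cells grown in DMEM with 10% FBS. 1 x 10⁶ cells in ice-cold HBSS implanted into the mammary fat pad of female athymic nude (NCr) mice, 5-8 wk. Daily oral dosing at 10 mL/kg, solutions made fresh daily. Tumor weight measured twice weekly; TGI calculated against vehicle and staging-day weights; 2-tailed t-test, p<0.05.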
# [10] = target: Sphingosine 1-phosphate receptor 3 (Homo sapiens, UniProt Q99500); test: Antagonist activity at S1P3 receptor expressed in HEK293 cells assessed as inhibition of S1P-induced tango beta-arrestin recruitment preincubated for 30 mins prior S1P addition measured after 16 to 18 hrs by luciferase reporter gene assay; assay type: functional, cell-based
# [11] = target: T1, Sphingosine 1-phosphate receptor 1; test: Antagonist activity at S1P1 receptor expressed in HEK293 cells assessed as inhibition of S1P-induced tango beta-arrestin recruitment preincubated for 30 mins prior S1P addition measured after 16 to 18 hrs by luciferase reporter gene assay; assay type: functional, cell-based
# [12] = Drug uptake in nu/nu homozygous mouse plasma at 100 mg/kg, po as a suspension in 10% NMP/corn oil after 24 hrs by HPLC/MS/MS analysis; assay type: ADME, organism-based; parameters: dose 100 mg/kg, route oral
# [13] = target: Cytochrome P450 2D6 (Homo sapiens, UniProt P10635); test: Inhibition of human CYP2D6 using bufuralol as substrate by LC/MS/MS analysis; assay type: ADME
# In short: (§3)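 Pooled human liver microsomes in 100 mM potassium phosphate, pH 7.4, at 37 °C with 1000 µM NADPH for 15 min. Microsomes 0.15 mg/mL for CYP2C9 and CYP2D6, 0.25 mg/mL for CYP3A4. Inhibitor tested at six concentrations (0.2–50 µM). Reactions quenched with acetonitrile; metabolite measured by LC/MS/MS; IC50 from 4-parameter sigmoidal fit.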
# [14] = target: Cytochrome P450 2C9 (Homo sapiens, UniProt P11712); test: Inhibition of human CYP2C9 using tolbutamide as substrate by LC/MS/MS analysis; assay type: ADME; in short: as §3
# [15] = target: Cytochrome P450 3A4 (Homo sapiens, UniProt P08684); test: Inhibition of human CYP3A4 using testosterone as substrate by LC/MS/MS analysis; assay type: ADME; in short: as §3
# [16] = Antitumor activity against human MDA-MB-231T cells xenografted in athymic nude mouse assessed as tumor growth inhibition at 100 mg/kg, po qd for 14 days post implantation measured for 14 days; assay type: functional; conditions: 336 h, read-out: TGI; in short: as §2
# Sequence of Cytochrome P450 2D6 (P10635 whole entry): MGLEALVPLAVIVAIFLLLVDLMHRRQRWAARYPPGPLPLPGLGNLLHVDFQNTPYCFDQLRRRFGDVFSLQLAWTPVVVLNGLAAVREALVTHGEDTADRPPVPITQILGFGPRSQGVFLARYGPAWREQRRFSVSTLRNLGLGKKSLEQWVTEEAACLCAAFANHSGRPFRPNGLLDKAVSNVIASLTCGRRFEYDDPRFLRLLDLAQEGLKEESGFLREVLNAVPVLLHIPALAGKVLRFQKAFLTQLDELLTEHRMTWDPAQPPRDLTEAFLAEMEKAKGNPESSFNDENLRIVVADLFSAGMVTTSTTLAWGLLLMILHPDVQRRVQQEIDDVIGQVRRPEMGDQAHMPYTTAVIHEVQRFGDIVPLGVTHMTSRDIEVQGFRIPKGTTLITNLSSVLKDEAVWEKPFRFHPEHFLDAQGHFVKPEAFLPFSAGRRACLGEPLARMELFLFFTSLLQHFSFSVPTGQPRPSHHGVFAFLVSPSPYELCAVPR
# T1 sequence (P21453 whole entry): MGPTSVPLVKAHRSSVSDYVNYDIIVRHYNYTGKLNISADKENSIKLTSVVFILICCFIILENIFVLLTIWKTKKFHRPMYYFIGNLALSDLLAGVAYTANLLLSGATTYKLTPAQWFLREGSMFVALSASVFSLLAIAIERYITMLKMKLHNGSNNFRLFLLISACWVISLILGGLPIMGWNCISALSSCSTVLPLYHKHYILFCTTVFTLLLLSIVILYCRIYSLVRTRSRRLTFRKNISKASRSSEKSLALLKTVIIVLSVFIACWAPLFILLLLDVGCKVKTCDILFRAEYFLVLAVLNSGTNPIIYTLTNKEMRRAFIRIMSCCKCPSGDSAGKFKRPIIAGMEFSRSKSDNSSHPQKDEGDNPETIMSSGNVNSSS
# Sequence of Sphingosine 1-phosphate receptor 3 (Q99500 whole entry): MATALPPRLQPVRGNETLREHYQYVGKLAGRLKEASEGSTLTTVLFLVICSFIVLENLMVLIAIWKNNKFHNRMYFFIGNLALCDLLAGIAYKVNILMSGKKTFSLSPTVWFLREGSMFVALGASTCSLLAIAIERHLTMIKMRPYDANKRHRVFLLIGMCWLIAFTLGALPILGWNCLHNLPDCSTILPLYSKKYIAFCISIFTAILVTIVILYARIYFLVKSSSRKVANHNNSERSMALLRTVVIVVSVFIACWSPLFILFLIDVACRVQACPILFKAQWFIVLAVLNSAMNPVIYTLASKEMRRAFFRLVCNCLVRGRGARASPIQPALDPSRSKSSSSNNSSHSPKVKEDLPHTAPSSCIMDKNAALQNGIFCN
# Sequence of Cytochrome P450 2C9 (P11712 whole entry): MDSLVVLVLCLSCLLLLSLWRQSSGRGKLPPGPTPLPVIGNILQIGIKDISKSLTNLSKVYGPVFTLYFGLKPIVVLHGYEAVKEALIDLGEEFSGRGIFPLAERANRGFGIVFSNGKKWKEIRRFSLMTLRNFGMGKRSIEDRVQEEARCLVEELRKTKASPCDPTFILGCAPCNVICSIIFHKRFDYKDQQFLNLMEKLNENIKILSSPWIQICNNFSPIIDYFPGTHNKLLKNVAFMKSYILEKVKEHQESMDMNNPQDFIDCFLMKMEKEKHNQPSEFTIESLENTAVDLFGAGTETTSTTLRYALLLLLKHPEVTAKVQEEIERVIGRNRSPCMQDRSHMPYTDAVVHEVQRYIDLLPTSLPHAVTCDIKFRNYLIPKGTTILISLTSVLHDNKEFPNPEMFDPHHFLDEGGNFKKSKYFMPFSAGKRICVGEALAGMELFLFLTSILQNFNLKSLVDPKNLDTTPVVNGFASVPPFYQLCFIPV
# Sequence of Cytochrome P450 3A4 (P08684 whole entry): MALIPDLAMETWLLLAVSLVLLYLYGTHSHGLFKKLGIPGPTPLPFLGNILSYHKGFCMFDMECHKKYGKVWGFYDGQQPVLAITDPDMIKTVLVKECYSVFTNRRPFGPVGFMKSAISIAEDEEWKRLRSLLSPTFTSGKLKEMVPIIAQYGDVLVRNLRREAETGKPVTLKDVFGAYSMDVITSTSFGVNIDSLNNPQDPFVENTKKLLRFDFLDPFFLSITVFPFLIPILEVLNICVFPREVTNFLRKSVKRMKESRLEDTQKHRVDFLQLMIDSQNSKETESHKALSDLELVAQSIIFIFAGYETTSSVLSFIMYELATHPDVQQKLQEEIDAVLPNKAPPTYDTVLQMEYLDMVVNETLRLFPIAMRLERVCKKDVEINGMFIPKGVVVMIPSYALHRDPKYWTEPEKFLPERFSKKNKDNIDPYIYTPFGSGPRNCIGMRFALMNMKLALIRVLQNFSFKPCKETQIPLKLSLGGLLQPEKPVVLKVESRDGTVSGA
# Sequence of Sphingosine 1-phosphate receptor 2 (O95136 whole entry): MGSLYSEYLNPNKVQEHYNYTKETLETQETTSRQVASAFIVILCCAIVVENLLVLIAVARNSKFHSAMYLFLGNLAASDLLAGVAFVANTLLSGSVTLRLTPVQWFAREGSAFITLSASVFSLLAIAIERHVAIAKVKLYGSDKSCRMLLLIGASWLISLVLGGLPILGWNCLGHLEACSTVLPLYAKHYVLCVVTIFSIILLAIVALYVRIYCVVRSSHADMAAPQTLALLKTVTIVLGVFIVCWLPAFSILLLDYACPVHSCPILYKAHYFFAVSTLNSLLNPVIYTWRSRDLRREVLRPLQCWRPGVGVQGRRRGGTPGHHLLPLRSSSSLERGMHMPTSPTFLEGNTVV
smiles,measurement,setting,value
O=C(Cc1cnc[nH]1)N[C@@H](COCc1ccccc1)C(=O)Nc1ccc(Oc2cccc(Cl)c2)cc1,pIC50,[1],7.02
CN(CC(=O)N[C@H](COCc1ccccc1)C(=O)Nc1ccc(Oc2ccccc2)cc1)C(=O)c1ccccc1,pIC50,[1],< 5.00
CN(CC(=O)N[C@@H](COCc1ccccc1)C(=O)Nc1ccc(Oc2ccccc2)cc1)C(=O)c1ccccc1,pIC50,[1],6.26
O=C(N[C@@H](COCc1ccccc1)C(=O)Nc1ccc(Oc2ccccc2)cc1)c1cnc[nH]1,pIC50,[1],< 6.00
O=C(Cc1cnc[nH]1)N[C@@H](COCc1ccccc1)C(=O)Nc1ccc(Oc2ccccc2)cc1,concentration at 1 h,[2],5 µM
same,"metabolised at 0.5 h, 15 µM",[3],28%
same,pIC50,[1],7.48
same,concentration at 4 h,[4],0.3 µM
same,concentration at 4 h,[5],3 µM
same,concentration at 1 h,[6],4.4 µM
Cn1cnc(CC(=O)N[C@@H](COCc2ccccc2)C(=O)Nc2ccc(Oc3ccccc3)cc2)c1,pIC50,[1],6.64
O=C(Cc1cc(Cl)ccc1Cl)N[C@@H](COCc1ccccc1)C(=O)Nc1ccc(Oc2ccccc2)cc1,pIC50,[1],< 5.00
O=C(Cc1ccccc1F)N[C@@H](COCc1ccccc1)C(=O)Nc1ccc(Oc2ccccc2)cc1,pIC50,[1],6.30
O=C(Cc1cnc[nH]1)N[C@@H](COCc1ccccc1)C(=O)Nc1ccc(Oc2ccccc2)c(Cl)c1,pIC50,[1],6.68
O=C(Cc1cnc[nH]1)N[C@@H](COCc1ccccc1)C(=O)Nc1ccc(Oc2ccccc2Cl)cc1,pIC50,[1],< 5.00
O=C(Cc1c[nH]cn1)N[C@@H](COCc1ccccc1)C(=O)Nc1ccc(Oc2ccc(F)cc2)cc1,Activity,[7],Non-toxic
same,pIC50,[8],< 5.00
same,inhibition in vivo at 300 mg/kg,[9],54%
same,concentration at 1 h,[2],8 µM
same,"metabolised at 0.5 h, 15 µM",[3],9%
same,pIC50,[1],7.89
same,pIC50,[10],< 5.00
same,concentration at 4 h,[5],3 µM
same,pIC50,[11],6.55
O=C(Cc1cnc[nH]1)N[C@@H](COCc1ccccc1)C(=O)Nc1ccc(OC2CCCCC2)cc1,pIC50,[1],6.15
O=C(Cc1c[nH]cn1)N[C@@H](COCc1ccccc1)C(=O)Nc1ccc(OCc2ccccc2)cc1,pIC50,[1],6.82
O=C(Cc1cnc[nH]1)N[C@@H](COCc1ccccc1)C(=O)Nc1ccc2oc3ccccc3c2c1,pIC50,[1],< 5.00
O=C(Cc1cnc[nH]1)N[C@@H](COCc1ccccc1)C(=O)Nc1ccc(Cc2ccccc2)cc1,pIC50,[1],< 5.00
O=C(Cc1cnc[nH]1)N[C@@H](COCc1ccccc1)C(=O)Nc1ccc(Nc2ccccc2)cc1,pIC50,[1],6.13
O=C(Cc1cnc[nH]1)N[C@@H](COCc1ccccc1)C(=O)Nc1ccc(-c2ccccc2)cc1,pIC50,[1],< 5.00
O=C(Cc1cnc[nH]1)N[C@@H](CCCc1ccccc1)C(=O)Nc1ccc(Oc2ccccc2)cc1,pIC50,[1],7.85
C[C@H](NC(=O)Cc1cnc[nH]1)C(=O)Nc1ccc(Oc2ccc(Cl)cc2)cc1,pIC50,[1],6.12
O=C(Cc1cnc[nH]1)N[C@@H](Cc1ccccc1)C(=O)Nc1ccc(Oc2ccc(Cl)cc2)cc1,pIC50,[1],6.49
CN(C(=O)Cc1c[nH]cn1)[C@@H](COCc1ccccc1)C(=O)Nc1ccc(Oc2ccccc2)cc1,pIC50,[1],6.74
CN(C(=O)[C@H](COCc1ccccc1)NC(=O)Cc1cnc[nH]1)c1ccc(Oc2ccccc2)cc1,pIC50,[1],5.08
O=C(Nc1ccc(Oc2ccc(F)cc2)cc1)[C@@H]1CN(Cc2ccccc2)CCN1C(=O)Cc1cnc[nH]1,pIC50,[1],7.08
same,concentration at 4 h,[4],6.3 µM
same,concentration at 24 h,[12],9.2 µM
O=C(Nc1ccc(Oc2ccc(F)cc2)cc1)[C@@H]1C[C@@H](Cc2ccccc2)CN1C(=O)Cc1cnc[nH]1,pIC50,[13],5.93
same,pIC50,[1],7.07
same,concentration at 4 h,[4],9.8 µM
same,pIC50,[14],> 6.69
same,pIC50,[15],5.15
same,concentration at 1 h,[6],26.2 µM
O=C(Nc1ccc(Oc2ccc(F)cc2)cc1)[C@@H]1C[C@@H](c2ccccc2)CN1C(=O)Cc1cnc[nH]1,pIC50,[13],6.18
same,pIC50,[1],6.80
same,concentration at 4 h,[4],27.2 µM
same,concentration at 24 h,[12],5 µM
same,pIC50,[14],6.67
same,pIC50,[15],6.52
O=C(Nc1ccc(Oc2ccc(F)cc2)cc1)[C@@H]1C[C@@H](c2ccccc2)CN1C(=O)Cn1cncn1,pIC50,[1],6.31
O=C(Nc1ccc(Oc2ccc(F)cc2)cc1)[C@@H]1C[C@@H](Cc2ccccc2)CN1C(=O)Cn1cncn1,pIC50,[8],< 5.00
same,pIC50,[13],6.41
same,"metabolised at 0.5 h, 15 µM",[3],13%
same,pIC50,[1],8.17
same,concentration at 4 h,[4],86.4 µM
same,pIC50,[10],< 5.00
same,concentration at 24 h,[12],8.3 µM
same,pIC50,[14],5.64
same,pIC50,[15],< 4.70
same,pIC50,[11],7.35
O=C(Nc1ccc(Oc2ccc(F)cc2)cc1)[C@@H]1C[C@@H](Cc2ccc(F)cc2)CN1C(=O)Cn1cncn1,pIC50,[8],< 5.00
same,pIC50,[13],5.13
same,"metabolised at 0.5 h, 15 µM",[3],8%
same,pIC50,[1],8.24
same,concentration at 4 h,[4],104 µM
same,pIC50,[10],< 5.00
same,concentration at 24 h,[12],18 µM
same,pIC50,[14],5.66
same,pIC50,[15],4.90
same,pIC50,[11],7.89
O=C(Nc1ccc(Oc2ccc(F)cc2)cc1)[C@@H]1C[C@H](Cc2ccc(F)cc2)CN1C(=O)Cn1cncn1,pIC50,[13],5.42
same,pIC50,[1],7.32
same,pIC50,[14],5.87
same,pIC50,[15],< 4.70
O=C(Nc1ccc(Oc2ccc(F)cc2)cc1)[C@H]1C[C@H](Cc2ccc(F)cc2)CN1C(=O)Cn1ccnn1,pIC50,[1],< 6.00
O=C(Nc1ccc(Oc2ccc(F)cc2)cc1)[C@@H]1C[C@@H](Cc2ccc(F)cc2)CN1C(=O)Cn1nccn1,pIC50,[8],< 5.00
same,pIC50,[13],< 4.30
same,pIC50,[1],8.32
same,concentration at 4 h,[4],23 µM
same,pIC50,[10],< 5.00
same,concentration at 24 h,[12],2 µM
same,pIC50,[14],4.76
same,pIC50,[15],< 4.70
same,inhibition in vivo at 100 mg/kg,[16],60%
same,pIC50,[11],7.68
O=C(CCCC(=O)c1cccs1)NC(COCc1ccccc1)C(=O)Nc1ccc(Oc2ccccc2)cc1 (racemic),pIC50,[1],6.54
O=C(NC(COCc1ccccc1)C(=O)Nc1ccc(Oc2ccccc2)cc1)C1CC1 (racemic),pIC50,[1],6.53
